Results as given in paper PMC4068216 (ACS Chemical Biology, 2014).

How the values were obtained:
LAT3 = target: T1, LAT3 (Homo sapiens, UniProt O75387); assay: [3H]-L-leucine uptake assay in LNCaP cells; assay type: cell-based
T1 sequence (O75387 1-559): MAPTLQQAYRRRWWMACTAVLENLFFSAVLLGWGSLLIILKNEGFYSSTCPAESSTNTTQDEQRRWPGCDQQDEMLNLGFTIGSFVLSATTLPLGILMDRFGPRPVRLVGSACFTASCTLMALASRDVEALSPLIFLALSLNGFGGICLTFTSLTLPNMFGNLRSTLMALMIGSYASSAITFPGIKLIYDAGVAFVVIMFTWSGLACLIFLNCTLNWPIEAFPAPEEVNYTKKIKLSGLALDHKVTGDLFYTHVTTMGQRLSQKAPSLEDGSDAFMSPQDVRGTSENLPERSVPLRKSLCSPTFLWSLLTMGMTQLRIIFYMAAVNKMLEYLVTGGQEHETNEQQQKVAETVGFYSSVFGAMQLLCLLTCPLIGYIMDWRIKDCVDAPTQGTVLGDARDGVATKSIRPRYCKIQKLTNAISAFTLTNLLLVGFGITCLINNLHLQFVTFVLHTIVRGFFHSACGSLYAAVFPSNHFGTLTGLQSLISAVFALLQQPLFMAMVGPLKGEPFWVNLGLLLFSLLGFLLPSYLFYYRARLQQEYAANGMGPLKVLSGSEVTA
Procedure, shortened: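 Dose–response: LNCaP cells (3 × 10^4/well) took up 0.3 μCi [3H]-L-leucine (200 nM) in leucine-free RPMI with 10% dialysed FBS for 15 min at 37 °C. Screen: 10^4 cells/well in HBSS with 10% dialysed FBS and 50 mM L-glutamine, added onto preloaded fractions, n = 1 per fraction. Controls were 0.5% DMSO and 10 mM BCH. Cells were filter-harvested for scintillation counting.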

LNCaP cells = assay: BrdU incorporation assay in LNCaP cells; assay type: cell-based, human; settings: BCH 10 mM, ESK242 and ESK246 50 μM, 22 h then BrdU 2 h
Procedure, shortened: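 LNCaP cells (2 × 10^5 per 6-well) adhered overnight, were serum-starved, then exposed to test compound, DMSO vehicle or BCH for 22 h. BrdU (150 μg/mL) was added for a further 2 h. Cells were detached, fixed and stained with APC anti-BrdU (1:50) and 7-AAD, then analysed by flow cytometry. Three separate experiments; one-way ANOVA.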

LAT1 = settings: only tested on LAT1 and LAT2; cited from earlier work
[1] = tested on: HT-29 colorectal adenocarcinoma cell; settings: in vitro and in vivo; cited from earlier work
[2] = substrate: CC(C)C[C@H](N)C(=O)O; assay: [3H]-L-leucine uptake in Xenopus laevis oocytes expressing LAT3; assay type: cell-based, human; settings: other: no inhibitor, pH 7.5

NC1(C(=O)O)CC2CCC1C2 (stereo not shown) [BCH, 2-aminobicyclo[2.2.1]heptane-2-carboxylic acid]
IC50 (LAT3): 4.06 ± 0.0011 mM
leucine uptake (LAT3; high-throughput screen, positive control 10 mM, LNCaP cells): 30–40 % of control
BrdU incorporation (LNCaP cells): 14.7%
BrdU incorporation relative to control (LNCaP cells): 51.6 % of control

Nc1cc(COc2c(Cl)cc(C[C@H](N)C(=O)O)cc2Cl)c2oc(-c3ccccc3)nc2c1 [JPH203/KYT-0353]
selectivity, LAT1 versus LAT2 (LAT1): selectivity for LAT1-mediated transport
HT-29 cell growth [1]: suppression of HT-29 colorectal adenocarcinoma cell growth in vitro and in vivo

B1: LAT3 (Homo sapiens) (protein)
chain: MAPTLQQAYRRRWWMACTAVLENLFFSAVLLGWGSLLIILKNEGFYSSTCPAESSTNTTQDEQRRWPGCDQQDEMLNLGFTIGSFVLSATTLPLGILMDRFGPRPVRLVGSACFTASCTLMALASRDVEALSPLIFLALSLNGFGGICLTFTSLTLPNMFGNLRSTLMALMIGSYASSAITFPGIKLIYDAGVAFVVIMFTWSGLACLIFLNCTLNWPIEAFPAPEEVNYTKKIKLSGLALDHKVTGDLFYTHVTTMGQRLSQKAPSLEDGSDAFMSPQDVRGTSENLPERSVPLRKSLCSPTFLWSLLTMGMTQLRIIFYMAAVNKMLEYLVTGGQEHETNEQQQKVAETVGFYSSVFGAMQLLCLLTCPLIGYIMDWRIKDCVDAPTQGTVLGDARDGVATKSIRPRYCKIQKLTNAISAFTLTNLLLVGFGITCLINNLHLQFVTFVLHTIVRGFFHSACGSLYAAVFPSNHFGTLTGLQSLISAVFALLQQPLFMAMVGPLKGEPFWVNLGLLLFSLLGFLLPSYLFYYRARLQQEYAANGMGPLKVLSGSEVTA
Km [2]: 6.3 ± 0.5 mM
